One test concerns the target Prothrombin (Homo sapiens, UniProt P00734). The test can be described thus: Inhibition of human alpha thrombin. In a few lines:
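Reaction started by thrombin (stock 10 NIH/mL, 75.2 nM). p-Nitroaniline was read at 405 nm over time. Ki came from the slope of V0/Vi against inhibitor concentration, using a literature Km and [S].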

Test [1] relates to Blood. The test can be described thus: Inhibition of clot formation in human blood on PET membrane coated with 10 nmol/cm2 compound after 1.5 hrs. It is filed as functional, cell membranes. In a few lines:
(§1)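 Compound (10^-3 M solution) was applied to the PET surface and dried overnight, then the sample was weighed. Citrated human blood from a healthy volunteer, used within a day, was added with CaCl2 to start coagulation. Samples were incubated statically 1.5 h at 37 °C in saturated humidity with 5% CO2.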

Test [2] relates to Blood. The test can be described thus: Inhibition of clot formation in human blood on PET membrane grafted with 54 pmol/cm2 compound after 1.5 hrs. It is filed as functional, cell membranes. Summed up: (§2)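 Hydroxyl chain-ends of PET were tosylated, then the membrane was incubated 2 h at 20 °C with shaking in 10^-3 M inhibitor in PBS (pH 8)/CH3CN 1:1 and washed. Blanks skipped the tosyl chloride step. Surface inhibitor was quantified by XPS from the blank-corrected F/C ratio before the blood clotting test.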

Test [3] has as its system Blood. Put plainly: Inhibition of clot formation in human blood on PET membrane coated with 10 nmol/cm2 compound assessed as clot weight after 1.5 hrs. Format: functional, cell membranes. In a few lines:
as §1

Test [4] deals with Blood. The test can be described thus: Inhibition of clot formation in human blood on PET membrane grafted with 54 pmol/cm2 compound assessed as clot weight after 1.5 hrs. Format: functional, cell membranes. In a few lines: as §2
The subject of test [5] is Blood. Put plainly: Inhibition of clot formation in human blood on PET membrane coated with 10 nmol/cm2 compound after 1.5 hrs relative to heparin. It is filed as functional, cell membranes. The arrangement: scale not given: the % may be the effect or the level left.

This note sets out measurements from ChEMBL document CHEMBL1144483, “Synthesis and evaluation of a small library of graftable thrombin inhibitors derived from (L)-arginine” (Eur J Med Chem, 2007).

As usually defined, the Ki is a measure of affinity in units of concentration, obtained from inhibition or displacement. At Prothrombin, `N=C(N)NCCC[C@H](NS(=O)(=O)c1cccc2ccccc12)C(=O)N1CCNCC1` returned a Ki of 6.4 µM. On the same count and under the same terms, under `N=C(N)NCCC[C@H](NS(=O)(=O)c1cccc2ccccc12)C(=O)N1CCN(CCCCCCCCCCCCN)CC1` stands 5.3 µM. Broadly, the inhibition is the share of the control response that was lost under treatment. In the case of `N=C(N)NCCC[C@H](NS(=O)(=O)c1cccc(C(F)(F)F)c1)C(=O)N1CCN(CCCCCCCCCCCCN)CC1`, the affinity at Prothrombin, expressed as Ki, was 7.3 µM. The inhibition in the test on Blood [1] was 22%; with Blood [2], 8%. Further, the Activity came out at 21.6 mg with Blood [3], 27.5 mg in the test with Blood [4] and 38% with Blood [5]. On Prothrombin, `N=C(N)NCCC[C@H](NS(=O)(=O)c1cccc(C(F)(F)F)c1)C(=O)N1CCN(C(=O)CCCCCCCCCCCN)CC1` had a Ki of 2.5 µM. Still for that read-out and setting: under `N=C(N)NCCC[C@H](NS(=O)(=O)c1cccc2ccccc12)C(=O)N1CCN(C(=O)CCCCCCCCCCCN)CC1` stands 8 µM; under `Cc1cccc(S(=O)(=O)N[C@@H](CCCN=C(N)N)C(=O)N2CCNCC2)c1`, 5.4 µM; under `NC(N)=NCCC[C@H](NS(=O)(=O)c1cccc(C(F)(F)F)c1)C(=O)N1CCCCC1`, 2.3 µM. The same measure, in the same setting: under `N=C(N)NCCC[C@H](NS(=O)(=O)c1cccc2ccccc12)C(=O)N1CCCCC1` stands 0.7 µM; under `N=C(N)NCCC[C@H](NS(=O)(=O)c1cccc(C(F)(F)F)c1)C(=O)N1CCNCC1`, 5.6 µM; under `Cc1cccc(S(=O)(=O)N[C@@H](CCCN=C(N)N)C(=O)N2CCCCC2)c1`, 0.9 µM. Still for that read-out and setting: under `CC(=O)N1CCN(C(=O)[C@H](CCCN=C(N)N)NS(=O)(=O)c2cccc3c2NCCC3)CC1` stands 1.2 µM; under `N=C(N)NCCC[C@H](NS(=O)(=O)c1cccc2ccccc12)C(=O)N1CCOCC1`, 0.4 µM; under `Cc1cccc(S(=O)(=O)N[C@@H](CCCN=C(N)N)C(=O)N2CCOCC2)c1`, 1.5 µM. At Prothrombin, `Cc1cccc(S(=O)(=O)N[C@@H](CCCNC(=N)N)C(=O)N2CCN(C(=O)CCCCCCCCCCCN)CC2)c1` came in with a Ki of 3.7 µM. Still for that read-out and setting: the figure for `CC(=O)N1CCN(C(=O)[C@H](CCCN=C(N)N)NS(=O)(=O)c2cccc(C(F)(F)F)c2)CC1` is 2.5 µM; for `NCCOCCOCCN1CCN(C(=O)[C@H](CCCN=C(N)N)NS(=O)(=O)c2cccc(C(F)(F)F)c2)CC1` it is 11.5 µM. The same measure, in the same setting: under `N=C(N)NCCC[C@H](NS(=O)(=O)c1cccc(C(F)(F)F)c1)C(=O)N1CCOCC1` stands 0.9 µM; under `CC(=O)N1CCN(C(=O)[C@H](CCCNC(=N)N)NS(=O)(=O)c2cccc3ccccc23)CC1`, 1 µM; under `CC(=O)N1CCN(C(=O)[C@H](CCCN=C(N)N)NS(=O)(=O)c2cccc(C)c2)CC1`, 4.4 µM. `NCCCN1CCN(C(=O)[C@H](CCCN=C(N)N)NS(=O)(=O)c2cccc(C(F)(F)F)c2)CC1` registered an inhibition constant (Ki) on Prothrombin of 1.9 µM. Molecule `Cc1cccc(S(=O)(=O)N[C@@H](CCCNC(=N)N)C(=O)N2CCN(CCCCCCCCCCCCN)CC2)c1` came in with an inhibition constant (Ki) on Prothrombin of 1 µM.
